Measured values as given in ChEMBL document CHEMBL1671855, “Establishment of a cell-based assay for screening of compounds inhibiting very early events in the cytomegalovirus replication cycle and characterization of a compound identified using the assay” (Antimicrob Agents Chemother, 2008).
The source made the active and inactive calls. No cut-off for these calls is given here.

Legend:
[1] = Antiviral activity against Murine cytomegalovirus strain Smith infected in mouse NIH 3T3 cells after 4 to 5 days by plaque reduction assay; format: functional, cell-based; conditions: Murid betaherpesvirus 1, NIH3T3
Procedure, shortened: (§1)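 Semiconfluent fibroblasts (HCMV Towne in HFL, GPCMV in guinea pig lung fibroblasts, MCMV Smith in NIH 3T3) in 12-well plates inoculated with 50 or 100 PFU, centrifuged 600 × g 30 min, 1–2 h at 37°C; inoculum replaced by twofold compound dilutions in 1% methylcellulose, 4% FBS. Incubation 4–5 d MCMV, 6–7 d GPCMV, 10–12 d HCMV; crystal violet/formalin stain, plaques counted, triplicate; EC50 by linear regression of log concentration vs % plaque reduction.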

[2] = test system: Caviid betaherpesvirus 2; test: Antiviral activity against Guinea pig cytomegalovirus (strain 22122; ATCC VR-682) infected in guinea pig lung fibroblast after 6 to 7 days by plaque reduction assay; format: functional, organism-based; procedure, shortened: as §1
[3] = test system: Human betaherpesvirus 5; test: Antiviral activity against Human cytomegalovirus Towne infected in human HFL after 10 to 12 days by plaque reduction assay; format: functional, organism-based; conditions: Human betaherpesvirus 5, Towne; procedure, shortened: as §1
[4] = Cytotoxicity against human hTERT-BJ1 cells; format: cell-based, BJ
Procedure, shortened: (§2)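 Cells at 20–25% confluence in 96-well plates cultured 2–4 days with twofold serial compound dilutions or matching DMSO; supernatant removed, cells rinsed, viability read as ATP luminescence (CellTiter-Glo); triplicate; 50% cytotoxic concentration from log concentration vs RLU plot.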

[5] = test system: Human betaherpesvirus 5; test: Antiviral activity against 0.05 MOI Human cytomegalovirus Towne infected in human hTERT-BJ1 cells assessed as decrease in IE1 gene expression at 20 uM after 24 hrs by RT-PCR; format: functional, organism-based; conditions: BJ
Procedure, shortened: (§3)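 hTERT-BJ1 cells (4 × 10^5 per T12.5 flask) infected with HCMV at MOI 0.05, cultured with DMSO, 15 μM roscovitine or 20 μM test compound for set periods; cells washed with PBS, stored at −80°C, total RNA purified; IE1, IE2 and G6PD transcripts by quantitative RT-PCR, IE1/IE2 given as CT after normalization to G6PD; triplicate experiments, mean and SD.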

[6] = test system: Human betaherpesvirus 5; test: Antiviral activity against Human cytomegalovirus Towne infected in human hTERT-BJ1 cells assessed as decrease in IE2 mRNA level at 5 uM after 24 hrs by immunofluorescent assay; format: functional, organism-based; conditions: BJ
[7] = test system: Human betaherpesvirus 5; test: Antiviral activity against Human cytomegalovirus Towne infected in human hTERT-BJ1 cells assessed as inhibition of virus induced infection after 24 hrs post infection by luciferase reporter gene assay; format: functional, organism-based; conditions: BJ
Procedure, shortened: (§4)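 hTERT-BJ1 cells (3 × 10^4/well, 96-well) infected next day with 2 × 10^3 PFU HCMV Towne and given 20 μM compound or DMSO over varied windows: added at set times and kept to harvest, removed at set times, or present 24 h from set start times. Luciferase measured at 48 h p.i. in three wells; mean and SD.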

[8] = test system: Human betaherpesvirus 5; test: Antiviral activity against 3 MOI Human cytomegalovirus Towne infected in human hTERT-BJ1 cells assessed as inhibition of viral DNA replication at 5 uM by qPCR; format: functional, organism-based; conditions: BJ
Procedure, shortened: (§5)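 hTERT-BJ1 cells infected with HCMV at MOI 0.05 or 3.0, cultured for set durations with DMSO, 20 μM or 5 μM compound; DNA extracted (QIAamp) and HCMV UL83 and human albumin genes quantified by qPCR against plasmid and cellular DNA standards; viral copies divided by albumin copies as copies per cell; triplicate experiments, mean and SD.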

[9] = Cytotoxicity against HLF cells; format: cell-based; conditions: human; procedure, shortened: as §2
[10] = Selectivity index, ratio of CC50 for human lung fibroblast cells to EC50 for Human cytomegalovirus Towne; format: toxicity, cell-based; conditions: read-out: Selectivity Index
[11] = test system: Human betaherpesvirus 5; test: Antiviral activity against Human cytomegalovirus Towne infected in human hTERT-BJ1 cells assessed as inhibition of attachment of virus particles to the cell surface at 1 mg/ml after 2 hrs post infection by quantitative PCR; format: functional, organism-based; conditions: BJ
[12] = test system: Human betaherpesvirus 5; test: Antiviral activity against Human cytomegalovirus AD169 infected in human U4C-48 cells assessed as decrease in viral titer by luciferase reporter gene assay; format: functional, organism-based; conditions: Human betaherpesvirus 5, AD169, U4C-48
[13] = test system: Human betaherpesvirus 5; test: Antiviral activity against Human cytomegalovirus Towne infected in human hTERT-BJ1 cells assessed as decrease in IE1 mRNA level at 5 uM after 24 hrs by immunofluorescent assay; conditions: BJ
[14] = test system: Human betaherpesvirus 5; test: Antiviral activity against 0.05 MOI Human cytomegalovirus Towne infected in human hTERT-BJ1 cells assessed as decrease in IE2 gene expression at 20 uM after 24 hrs by […]; format: functional, organism-based; conditions: BJ; procedure, shortened: as §3
[15] = Selectivity index, ratio of CC50 for human hTERT-BJ1 cells to EC50 for Human cytomegalovirus Towne; format: toxicity, cell-based, BJ; conditions: read-out: Selectivity Index
[16] = test system: Human betaherpesvirus 5; test: Antiviral activity against 0.05 MOI Human cytomegalovirus Towne infected in human hTERT-BJ1 cells assessed as inhibition of viral DNA replication at 5 uM by qPCR; format: functional, organism-based; conditions: BJ; procedure, shortened: as §5
[17] = test system: Human betaherpesvirus 5; test: Antiviral activity against Human cytomegalovirus Towne infected in human hTERT-BJ1 cells assessed as decrease in G6PD gene expression at 15 uM after 24 hrs by RT-PCR; format: functional, organism-based; conditions: BJ; procedure, shortened: as §3
[18] = test system: Human betaherpesvirus 5; test: Antiviral activity against 3 MOI Human cytomegalovirus Towne infected in human hTERT-BJ1 cells assessed as inhibition of viral DNA replication at 20 uM by qPCR; format: functional, organism-based; conditions: BJ; procedure, shortened: as §5
[19] = test system: Human betaherpesvirus 5; test: Antiviral activity against 0.05 MOI Human cytomegalovirus Towne infected in human hTERT-BJ1 cells assessed as decrease in IE2 gene expression at 15 uM after 24 hrs by […]; format: functional, organism-based; conditions: BJ; procedure, shortened: as §3
[20] = test system: Human betaherpesvirus 5; test: Antiviral activity against Human cytomegalovirus Towne infected in human hTERT-BJ1 cells assessed as decrease in G6PD gene expression at 20 uM after 24 hrs by RT-PCR; format: functional, organism-based; conditions: BJ; procedure, shortened: as §3
[21] = test system: Human betaherpesvirus 5; test: Antiviral activity against 0.05 MOI Human cytomegalovirus Towne infected in human hTERT-BJ1 cells assessed as inhibition of viral DNA replication at 20 uM by qPCR; format: functional, organism-based; conditions: BJ; procedure, shortened: as §5
[22] = test system: Human betaherpesvirus 5; test: Antiviral activity against Human cytomegalovirus RC256 infected in human hTERT-BJ1 cells after 1 hr by Immunostaining and Xgal staining; format: functional, organism-based; conditions: Human betaherpesvirus 5, RC256, BJ
Procedure, shortened: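 hTERT-BJ1 cells infected with HCMV RC256, a β-galactosidase-expressing recombinant Towne strain, in the presence of various compound concentrations; infected cells counted after X-Gal staining to derive EC50.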

[23] = test system: Human betaherpesvirus 5; test: Antiviral activity against Human cytomegalovirus Towne infected in human hTERT-BJ1 cells assessed as inhibition of virus induced infection after 12 hrs post infection by luciferase reporter gene assay; format: functional, organism-based; conditions: BJ; procedure, shortened: as §4
[24] = test system: Human betaherpesvirus 5; test: Antiviral activity against Human cytomegalovirus Towne infected in human hTERT-BJ1 cells assessed as inhibition of virus induced infection after 6 hrs post infection by luciferase reporter gene assay; format: functional, organism-based; conditions: BJ; procedure, shortened: as §4
[25] = test system: Human betaherpesvirus 5; test: Antiviral activity against Human cytomegalovirus Towne infected in human hTERT-BJ1 cells assessed as inhibition of virus induced infection after 48 hrs post infection by luciferase reporter gene assay; format: functional, organism-based; conditions: BJ; procedure, shortened: as §4
[26] = test system: Human betaherpesvirus 5; test: Antiviral activity against Human cytomegalovirus Towne infected in human hTERT-BJ1 cells assessed as inhibition of attachment of virus particles to the cell surface at 20 uM after 2 hrs post infection by quantitative PCR; format: functional, organism-based; conditions: BJ
[27] = test system: Human betaherpesvirus 5; test: Antiviral activity against Human cytomegalovirus Towne infected in human hTERT-BJ1 cells assessed as decrease in ICP22 mRNA level at 20 uM after 48 hrs by immunofluorescent assay; format: functional, organism-based; conditions: BJ
[28] = test system: Human betaherpesvirus 5; test: Antiviral activity against human cytomegalovirus Towne infected in human U4C-48 cells assessed as decrease in viral titer by luciferase reporter gene assay; format: functional, organism-based; conditions: Human betaherpesvirus 5, Towne
Procedure, shortened: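 U4C-48 reporter cells (U373MG carrying TRL4 promoter-luciferase) infected with HCMV laboratory strain or clinical isolates and cultured 2 days with compound dilutions; luciferase read by chemiluminescence, triplicate. EC50 taken as concentration reducing luciferase to the level of cells given half the virus inoculum.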

[29] = test system: Human betaherpesvirus 5; test: Antiviral activity against 0.05 MOI Human cytomegalovirus Towne infected in human hTERT-BJ1 cells assessed as decrease in IE1 gene expression at 15 uM after 24 hrs by RT-PCR; format: functional, organism-based; conditions: BJ; procedure, shortened: as §3

For Nc1nc2c(ncn2COC(CO)CO)c(=O)[nH]1 [GANCICLOVIR], which EC50 [1] is on record?
The EC50 was 5.7 µM.

And the EC50 [2]?
The EC50 was 25.9 µM.

What about the EC50 [3] of the same molecule?
The EC50 was 1.4 µM.

Which CC50 [4] does the source give for NC(=O)C1CCN(c2c(Cl)cncc2Cl)CC1 here?
The CC50 was 100 µM.

What about the Activity [5] of the same molecule?
The Activity was “Active”.

What about the inhibition [6] of the same molecule?
The inhibition was “Active”.

And the inhibition [7]?
Its inhibition is “Active”.

And the inhibition [8]?
The inhibition was “Active”.

And the CC50 [9]?
Its CC50 is 100 µM.

What about the selectivity ratio [10] of the same molecule?
The selectivity ratio was greater than 10.

And the inhibition [11]?
The inhibition was “Active”.

What about the EC50 [1] of the same molecule?
The EC50 was 3 µM.

And the EC50 [12]?
Its EC50 is 5 µM.

And the inhibition [13]?
Its inhibition is “Active”.

And the Activity [14]?
Its Activity is “Active”.

What about the selectivity ratio [15] of the same molecule?
The selectivity ratio was greater than 10.

What about the inhibition [16] of the same molecule?
The inhibition was “Active”.

What about the Activity [17] of the same molecule?
The Activity was “inactive”.

What about the inhibition [18] of the same molecule?
Its inhibition is “Active”.

And the EC50 [2]?
The EC50 was 6.2 µM.

And the Activity [19]?
The Activity was “Active”.

What about the Activity [20] of the same molecule?
The Activity was “inactive”.

And the inhibition [21]?
The inhibition was “Active”.

And the EC50 [22]?
The EC50 was 3.5 µM.

What about the inhibition [23] of the same molecule?
Its inhibition is “Active”.

What about the inhibition [24] of the same molecule?
Its inhibition is “Active”.

What about the inhibition [25] of the same molecule?
The inhibition was “inactive”.

What about the inhibition [26] of the same molecule?
Its inhibition is “inactive”.

And the inhibition [27]?
Its inhibition is “Active”.

What about the EC50 [28] of the same molecule?
Its EC50 is 5 µM.

And the Activity [29]?
Its Activity is “Active”.

What about the EC50 [3] of the same molecule?
The EC50 was 2.5 µM.
